An excerpt weighted towards active compounds, which were near 2.9% of everything screened.
TRPC4 inh = inhibitors of mouse TRPC4 channel | Q9QUQ5 | HEK293 TRPC4beta/mu-opioid, DAMGO-evoked Fluo4 calcium flux; stronger effect = lower value | B-score at 10 µM | 0.39% of 300,000 active | AID 2247;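 active = B-score over 3 SD under the library average, no early fluorescence shift, positive overall ratio signal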
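Test system – stable TRPC4beta/mu-opioid receptor HEK293 cells · Probe or stimulus – DAMGO, a submaximal dose followed by a maximal one · Dosing – one concentration per compound · Signal – Fluo4 calcium fluorescence by kinetic imaging, 5 s 1 Hz baseline · Evaluation – per-well B score of integrated baseline-normalized Fluo4 ratio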
TRPC6 act = activators of mouse TRPC6 channel | AID 2550 | B-score at 10 µM | 0.13% of 310,000 active | Q61143 | HEK293-TRPC6 membrane potential dye fluorescence; stronger effect = higher value;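 active = B-score of the integrated fluorescence ratio above library mean plus 3 SD, and starting fluorescence ratio within library mean plus 5 SD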;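 also: higher score means more depolarization so channel activation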
TRPC4 potent = allosterically enhances the mouse TRPC4 cation channel. Q9QUQ5. HEK293 TRPC4beta/mu-opioid, DAMGO EC20, Fluo-4 Ca2+ flux; stronger effect = higher value. B-score at 10 µM. 0.42% of 310,000 active;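 active = B-score of calcium response area above 5 SD of library B-scores, with initial fluorescence ratio within 5 SD of library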;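 also: B-score of integrated fluorescence ratio over time as area under calcium response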
TRPC4 act = TRPC4 (mouse) channel activation; Q9QUQ5; HEK293 TRPC4beta/mu-opioid, Fluo4 calcium fluorescence; stronger effect = higher value; B-score at 10 µM; 0.49% of 310,000 active;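 active = B-score above 5 SD of library B-scores, and initial fluorescence ratio not above library mean plus 5 SD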;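 also: positive B-score marks a calcium rise read as TRPC4 activation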
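System: HEK293 cells stably co-expressing mouse TRPC4beta and mu-opioid receptor; Schedule: Fluo4 dye loading 45 min at room temperature, 110 s recording; Detection: Fluo4 fluorescence, kinetic; Evaluation: B-scored integrated calcium fluorescence ratio; Controls: buffer (low) and maximal DAMGO (high).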
Kir21 block = inhibitors of mouse Kir2.1 inward-rectifier potassium channel. HEK293-Kir2.1, FluxOR thallium flux fluorescence; stronger effect = lower value. B-score at 10 µM. 0.85% of 310,000 active;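 active = fluorescence ratio B-score at or below minus 3 SD of library scores, with starting-brightness B-score within 2 SD, cut at about -4.2 in these data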;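 also: channel flux triggered by added potassium and thallium sulfate stimulus; B-score of peak minus minimum fluorescence over baseline after thallium stimulus; more negative B-score means stronger Kir2.1 block with less thallium influx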
Target sequence (P35561 whole entry, looked up): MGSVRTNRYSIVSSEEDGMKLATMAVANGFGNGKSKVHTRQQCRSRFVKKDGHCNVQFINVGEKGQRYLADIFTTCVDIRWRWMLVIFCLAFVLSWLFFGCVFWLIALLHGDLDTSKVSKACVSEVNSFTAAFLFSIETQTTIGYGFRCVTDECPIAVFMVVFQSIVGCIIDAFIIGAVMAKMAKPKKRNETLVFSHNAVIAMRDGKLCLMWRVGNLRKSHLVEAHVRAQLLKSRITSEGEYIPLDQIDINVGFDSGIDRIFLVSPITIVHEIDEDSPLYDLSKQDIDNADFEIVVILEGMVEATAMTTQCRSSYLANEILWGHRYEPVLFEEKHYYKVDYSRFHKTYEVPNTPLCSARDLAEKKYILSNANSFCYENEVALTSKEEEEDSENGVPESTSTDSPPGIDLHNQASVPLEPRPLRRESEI
TRPC6 inh = blocks the mouse TRPC6 cation channel | 1.1% of 310,000 active | B-score at 10 µM | HEK293-TRPC6, membrane potential dye, ACh-evoked depolarization; stronger effect = lower value | Q61143;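 active = B-score under library mean minus 3 SD, initial fluorescence not abnormally high, positive integrated signal ratio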;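 also: B-score derived from integrated fluorescence ratio over the kinetic read; more negative B-score means stronger inhibition of depolarization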
TRPC4 sel inh 2 = second check of whether TRPC6 inhibitors also affect mouse TRPC4; shares compounds with TRPC6 inh; HEK293 TRPC4/MOR, membrane potential dye fluorescence; channel activated by saturating DAMGO dose; inhibition, % at 10 µM; 42% of 920 active;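 active = compounds whose fluorescence signal differed from control wells by over 3 SD, either direction, in both duplicate plates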
TRPC4 spec = selectivity of TRPC6 inhibitors: effect on mouse TRPC4 | shares compounds with TRPC6 inh | HEK293 TRPC4/mu-opioid, membrane potential fluorescence | activity change, negative = inhibition, % at 10 µM | 61% of 920 active;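 active = rise or fall in signal beyond 3 SD of buffer-only wells in both replicate plates, either sign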;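 also: integrated kinetic ratio of fluorescence range over baseline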
HEK293 MPD ctr 2-1 = second check of TRPC6 inhibitor effects in parental HEK293 cells; shares compounds with TRPC6 inh; parental HEK293 membrane potential dye fluorescence; maximal acetylcholine challenge after compound addition; signal change vs control, % at 10 µM; 31% of 920 active;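 active = membrane potential signal moving either way by over 3 SD of the maximum-effect control, in both duplicate plates, meaning non-specific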
HEK293 MPD ctr-1 = counter-screen for TRPC6 inhibitors: effect in parental HEK293 cells; AID 2780; membrane potential signal change, % at 10 µM; 60% of 920 active; shares compounds with TRPC6 inh; parental HEK293 membrane potential dye fluorescence;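 active = membrane potential signal shifting up or down by more than 3 SD of buffer-only wells, on both duplicate plates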
HEK293 MPD ctr-2 = parental HEK293 nonspecific activity of TRPC6 modulators; shares compounds with TRPC6 inh; membrane potential dye fluorescence; membrane potential signal change, % at 10 µM; 51% of 2,400 active; AID 488924;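 active = membrane potential signal moves up or down beyond 5 SD from buffer-only wells, on both duplicate plates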
HEK293 MPD ctr 2-2 = second check of TRPC6 modulator effects in parental HEK293 cells; shares compounds with TRPC6 inh; membrane potential dye fluorescence; after compound, maximal acetylcholine stimulation; inhibition, % at 10 µM; 14% of 2,400 active; AID 488926;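 active = membrane potential signal drops by more than 5 SD from the mean control signal, in both duplicate plates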;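 also: plate controls were acetylcholine ECmax control wells for no effect and buffer only wells for full effect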
TRPC4/MOR mod = selectivity of TRPC6 modulators against mouse TRPC4; 69% of 2,400 active; AID 488927; shares compounds with TRPC6 inh; HEK293 TRPC4/mu-opioid, membrane potential fluorescence; percent change from control (negative = decrease, positive = increase), % at 10 µM;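 active = membrane potential signal moved up or down beyond 5 SD of buffer control wells, in both duplicate plates, actives on both sides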;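 also: plate controls were assay buffer wells for no effect and DAMGO maximal-effect wells for full effect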
TRPC4 ctr inh 2 = second check of whether TRPC6 modulators also affect mouse TRPC4. AID 488928. shares compounds with TRPC6 inh. 55% of 2,400 active. HEK293 TRPC4/mu-opioid, membrane potential dye fluorescence; stimulated with maximal-effect DAMGO. inhibition, % at 10 µM;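 active = drop in membrane potential signal beyond 5 SD of the control wells in both duplicate plates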;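 also: TRPC4 counter screen for TRPC6 hits run under conditions tuned for TRPC6 not TRPC4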
TRPC6 inh conf = confirmation of mouse TRPC6 inhibitors; shares compounds with TRPC6 inh; HEK293-TRPC6, membrane potential dye, ACh-evoked depolarization; inhibition, % at 10 µM; 43% of 3,300 active; AID 488960;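 active = fluorescence ratio falls more than 5 SD below the full-stimulation control mean, in both duplicate runs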;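 also: integrated fluorescence ratio of peak minus minimum over baseline after agonist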
TRPC6 act confirm = mouse TRPC6 activator confirmation; shares compounds with TRPC6 inh; activation, % at 10 µM; HEK293-TRPC6 membrane potential dye fluorescence, FDSS; 11% of 2,800 active;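 active = ratio signal rise beyond 5 SD above unstimulated control wells' mean, seen in both duplicate runs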;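 also: plate controls were buffer EC0 wells for no effect and acetylcholine ECmax response for full effect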
An asterisk follows results filed as active.

What do the screens show for `Cc1ccc(N2C(=O)CS/C2=N\C(=S)Nc2ccccc2)cc1`?
TRPC4 inh: inactive; TRPC6 act: inactive; TRPC4 potent: inactive; TRPC4 act: inactive; Kir21 block: -0.33; TRPC6 inh: inactive

Results for Oc1ccc(Cl)cc1Nc1nc(NCC2CCCO2)c2ccccc2n1 (stereo not drawn) ?
TRPC4 inh: inactive; TRPC6 act: inactive; TRPC4 potent: inactive; TRPC4 act: inactive; Kir21 block: 1.1; TRPC6 inh: inactive

How did C[n+]1ccccc1COc1ccc(C(C)(C)C)cc1 do in these assays?
TRPC4 inh: inactive; TRPC6 act: inactive; TRPC4 potent: inactive; TRPC4 act: inactive; Kir21 block: -0.08; TRPC6 inh: -5.1*; HEK293 MPD ctr-2: inactive; HEK293 MPD ctr 2-2: inactive; TRPC4/MOR mod: inactive; TRPC4 ctr inh 2: inactive; TRPC6 inh conf: inactive; TRPC6 act confirm: inactive

What do the screens show for `CN(C)CCCNc1c2ccccc2nc2ccccc12`?
TRPC4 inh: -6*; TRPC6 act: inactive; TRPC4 potent: inactive; TRPC4 act: inactive; Kir21 block: -0.46; TRPC6 inh: -11*; HEK293 MPD ctr-2: -268%*; HEK293 MPD ctr 2-2: 177%*; TRPC4/MOR mod: -44%*; TRPC4 ctr inh 2: 78%*; TRPC6 inh conf: 88%*; TRPC6 act confirm: inactive

How did CN1[C@@H]2CC[C@H]1CC(OC(=O)[C@H](CO)c1ccccc1)C2 (stereo partly drawn) do in these assays?
TRPC4 inh: inactive; TRPC6 act: inactive; TRPC4 potent: inactive; TRPC4 act: inactive; Kir21 block: 0.15; TRPC6 inh: inactive

What do the screens show for `Cc1cc(OCc2cc(C(=O)N(C)CCCN3CCOCC3)no2)cc(C)c1Cl`?
TRPC4 inh: inactive; TRPC6 act: inactive; TRPC4 potent: inactive; TRPC4 act: inactive; Kir21 block: -1.3; TRPC6 inh: inactive

How did COc1ccc(CCNC(=O)c2ccccc2)cc1 do in these assays?
TRPC4 inh: inactive; TRPC6 act: inactive; TRPC4 potent: inactive; TRPC4 act: inactive; Kir21 block: 1.4; TRPC6 inh: inactive

Results for CCN(CC)CCNC(=O)c1cc2c(=O)n(C)c3ccccc3c2n1C ?
TRPC4 inh: inactive; TRPC6 act: inactive; TRPC4 potent: inactive; TRPC4 act: inactive; Kir21 block: 0; TRPC6 inh: inactive

Results for C[n+]1ccc(/C=C/c2ccc(Br)cc2)cc1 ?
TRPC4 inh: inactive; TRPC6 act: inactive; TRPC4 potent: inactive; TRPC4 act: inactive; Kir21 block: 0.33; TRPC6 inh: -5.2*; HEK293 MPD ctr-2: -78%*; HEK293 MPD ctr 2-2: inactive; TRPC4/MOR mod: inactive; TRPC4 ctr inh 2: 36%*; TRPC6 inh conf: inactive; TRPC6 act confirm: inactive

Results for CN(C)CCCNC1CS(=O)(=O)CC1O (stereo not drawn) ?
TRPC4 inh: inactive; TRPC6 act: inactive; TRPC4 potent: inactive; TRPC4 act: inactive; Kir21 block: -0.03; TRPC6 inh: -7.2*; TRPC4 sel inh 2: inactive; TRPC4 spec: inactive; HEK293 MPD ctr 2-1: inactive; HEK293 MPD ctr-1: inactive; TRPC6 inh conf: inactive; TRPC6 act confirm: inactive

Results for Cc1cc(-n2cccn2)ccc1CN1CCN(CC(C)C)C(CCO)C1 (stereo not drawn) ?
TRPC4 inh: inactive; TRPC6 act: inactive; TRPC4 potent: inactive; TRPC4 act: inactive; Kir21 block: 0.53; TRPC6 inh: -8.3*; TRPC4 sel inh 2: inactive; TRPC4 spec: 4.3%*; HEK293 MPD ctr 2-1: 26%*; HEK293 MPD ctr-1: 5.6%*; TRPC6 inh conf: 58%*; TRPC6 act confirm: inactive

How did CC1(C)CC(=O)C2=C(C1)NC1=C(C(=O)c3ccccc31)C2c1cc([N+](=O)[O-])ccc1O (stereo not drawn) do in these assays?
TRPC4 inh: inactive; TRPC6 act: inactive; TRPC4 potent: inactive; TRPC4 act: inactive; Kir21 block: 0.34; TRPC6 inh: -5.4*; HEK293 MPD ctr-2: inactive; HEK293 MPD ctr 2-2: inactive; TRPC4/MOR mod: -13%*; TRPC4 ctr inh 2: 66%*; TRPC6 inh conf: 42%*; TRPC6 act confirm: inactive

How did CCOCCCn1c(=N)c(C(N)=S)cc2c(=O)n3cccc(C)c3nc21 do in these assays?
TRPC4 inh: inactive; TRPC6 act: inactive; TRPC4 potent: inactive; TRPC4 act: inactive; Kir21 block: -0.98; TRPC6 inh: -8.9*; TRPC4 sel inh 2: inactive; TRPC4 spec: inactive; HEK293 MPD ctr 2-1: 26%*; HEK293 MPD ctr-1: -196%*; TRPC6 inh conf: inactive; TRPC6 act confirm: inactive

What do the screens show for `O=C1CC(N2CCCc3ccccc32)C(=O)N1c1ccccc1Cl` (stereo not drawn)?
TRPC6 act: inactive; TRPC4 potent: inactive; TRPC4 act: inactive; Kir21 block: 0.04; TRPC6 inh: inactive

How did CC1CCN(c2nc(-c3cccnc3)nc3scc(-c4ccccc4)c23)CC1 do in these assays?
TRPC4 inh: inactive; TRPC6 act: inactive; TRPC4 potent: inactive; TRPC4 act: inactive; Kir21 block: -0.47; TRPC6 inh: inactive

Screening results as filed in PubChem.
